Assay outcomes as filed in PubChem.
Shown are actives, neighbours in structure and some others; about 0.74% of the full set was active somewhere.
Tn6 DDE FP: inhibitors of Tn6 peptide binding to fibrin DD(E), primary screen, biochemical, fluorescence polarization, human fibrin, Tn6 probe; Fibrinogen beta chain (Homo sapiens), P02675; Fibrin DD(E) TRITC-Tn6 fluorescence polarization displacement; inhibition, % at 8.3 µM; 0.21% of 370,000 active;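 active = inhibition above a per-campaign cutoff: mean of compounds within control limits plus 3 SD, cut at about 15% in these data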;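 also: 0% = median of all compound wells on the plate and 100% = blocking peptide control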
Target sequence (P02675 whole entry, looked up): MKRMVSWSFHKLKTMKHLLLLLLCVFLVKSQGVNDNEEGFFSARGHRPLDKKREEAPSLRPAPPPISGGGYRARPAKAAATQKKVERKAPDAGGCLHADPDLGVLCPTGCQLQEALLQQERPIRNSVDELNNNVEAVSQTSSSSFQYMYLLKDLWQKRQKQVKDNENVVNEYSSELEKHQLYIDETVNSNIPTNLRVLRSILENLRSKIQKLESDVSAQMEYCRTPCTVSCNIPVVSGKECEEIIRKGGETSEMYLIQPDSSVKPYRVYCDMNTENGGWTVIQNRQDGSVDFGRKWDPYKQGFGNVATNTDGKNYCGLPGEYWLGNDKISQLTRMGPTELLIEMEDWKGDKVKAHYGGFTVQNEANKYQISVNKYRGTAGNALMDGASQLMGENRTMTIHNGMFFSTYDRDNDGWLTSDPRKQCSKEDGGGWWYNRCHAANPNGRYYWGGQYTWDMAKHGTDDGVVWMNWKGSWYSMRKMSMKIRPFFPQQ
ARFGAP1 inhibitor: inhibitors of rat ARFGAP1 GAP activity, primary screen, biochemical, fluorescence polarization, GDP tracer | ADP-ribosylation factor GTPase-activating protein 1 (Rattus norvegicus), Q62848 | Arfgap1-stimulated ARF1 GTP hydrolysis, GDP FP detection | inhibition, % at 16.5 µM | 0.26% of 360,000 active | AID 651572, 2012;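 active = inhibition above a per-plate limit, mean inhibition of low control wells plus 3 SD, cut at about 25% in these data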;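 also: 0% = DMSO wells with enzyme and 100% = wells lacking Arfgap1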
Target sequence (Q62848 1-136 limits assumed): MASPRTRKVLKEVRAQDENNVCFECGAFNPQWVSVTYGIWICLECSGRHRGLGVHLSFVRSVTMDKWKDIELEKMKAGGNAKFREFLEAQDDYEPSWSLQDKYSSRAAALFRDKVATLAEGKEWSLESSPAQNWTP
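Repeats: one replicate per compound; assay system: rat Arfgap1 catalytic domain, aa 1-136; times: enzyme reaction 120 min at 25 °C after 20 min preincubation; detection: FP of antibody-bound GDP Alexa 633 tracer, ex 620/em 688 nm; benchmarks: high control wells lacking Arfgap1, low control full reaction with DMSO; reagent: human ARF1(Δ1-17)-GTP substrate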
DDE Tn7 FP inh: inhibitors of Tn7 peptide binding to fibrin DD(E), primary screen, biochemical, fluorescence polarization, human fibrin, Tn7 probe; Fibrinogen beta chain (Homo sapiens), P02675; FP displacement of FITC-Tn7 peptide from fibrin DD(E); 0% = median of compound wells per plate; inhibition, % at 8.3 µM; 0.13% of 370,000 active; AID 720508, 2013;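 active = inhibition above the mean of compounds falling within the control limits plus 3 SD of them, cut at about 14% in these data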;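 also: 0% = plate median of compound wells and 100% = 10 µM Aha-Tn7 peptide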
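System: human fibrin DD(E); quantity: Fibrin-DD(E) at 2 µM final; also added: fluorescent Tn7 probe at 0.1 µM; compound dosing: single nominal test concentration of 8.3 µM per compound; schedule: 10 min preincubation, 3 h with tracer, room temperature; detection: fluorescence polarization of the labelled Tn7 tracer; repeats: one replicate per compound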
ASAP1 inh: inhibitors of human ASAP1 ArfGAP activity, primary screen, biochemical, fluorescence polarization | ASAP1-stimulated ARF1 GTP hydrolysis, GDP FP detection | inhibition, % at 16.5 µM | 0.19% of 360,000 active | AID 624377, 2012; in the data active = inhibition above about 25%;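 also: 0% = vehicle with enzyme and substrate and 100% = no enzyme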
ASAP1 GAP conf: ASAP1 GAP activity inhibitors, confirmation, biochemical, fluorescence polarization, human, triplicate | 37% of 620 active | shares compounds with ASAP1 inh | ASAP1-stimulated Arf1 GTPase, GDP fluorescence polarization | inhibition, % at 16.5 µM;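 active = mean inhibition over triplicates exceeds the hit threshold derived for the earlier primary screening run, cut at about 25% in these data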
* hit, by the source's call; x = no result shown.

SMILES	Tn6 DDE FP	ARFGAP1 inhibitor	DDE Tn7 FP inh	ASAP1 inh	ASAP1 GAP conf
COc1cc(/C=C2/SC(N)=NC2=O)ccc1Oc1ccc([N+](=O)[O-])cc1[N+](=O)[O-]	-2	-4	8	29*	49*
COc1cc(/C=C2\SC(c3ccc(C)cc3)=NC2=O)cc(OC)c1O	7	9	-2	25*	36*
COc1ccc(S(=O)(=O)NNC(=S)NCCc2ccccc2)c(OC)c1	-3	6	0	26*	4
Cc1ccc2nc(SCC(=O)Nc3ccc(F)cc3F)[nH]c2c1	-8	6	-6	27*	5
Cc1nc([N+](=O)[O-])cn1CC(Cl)Cn1cc([N+](=O)[O-])nc1C	-4	12	-1	12	x
CN(C(=O)CSc1nncn1C)C1CCCN(Cc2ccccc2F)C1 (centres undefined)	-1	15	-11	31*	1
Oc1ccc(/C=N/Nc2cc(N3CCOCC3)nc(N3CCOCC3)n2)cc1	-7	-8	-3	1	x
COc1ccc(CNC(=O)c2c(N)[nH]c(C(=O)c3ccccc3)c2-c2ccc3ccccc3c2)cc1OC	-1	-5	0	7	x
O=C1C(O)=C(O)C(=O)c2ccccc21	11	4	6	30*	10
COc1ccc(OCc2cc(C(=O)NC3CCOCC3)no2)c2ccccc12	-2	0	3	30*	2
COc1ccc(OC)c(S(=O)(=O)Nc2ccc(OCC(=O)O)cc2)c1	-3	5	-8	16	x
Cc1cccc(C)c1NC(=O)C(CCc1ccccc1)N1CCN(CCN(C)C)CC1 (centres undefined)	7	-6	2	-5	x
Cc1cc(OCC(=O)Nc2ccc(N3CCCC3)cc2)cc(C)c1Cl	-7	1	-4	25*	7
O=C(NCc1ccccc1)[C@@H]1CCCN1C(=O)[C@H]1CCCN1C(=O)c1c(F)cccc1F	-4	-15	-2	2	x
CCOC(=O)Nc1ccc2c(c1)C(=NO)c1ccccc1-2	-11	12	2	28*	21
COc1ccccc1CNc1nc(NCCOc2ccccc2)c2sccc2n1	-4	7	5	25*	16
CCCCC(=O)Nc1cccc(C(=O)N/N=C/c2ccc(OC)cc2OC)c1	-4	7	-1	26*	13
CCOC(=O)C1CCCN(S(=O)(=O)c2cc3c(cc2Br)CCN3C(=O)CC)C1 (centres undefined)	5	x	0	x	x
COc1ccccc1CN1CCN(Cc2ccco2)CC1	8	-1	3	8	x
COC(=O)c1cccc2c([N+](=O)[O-])c(NC(C)=O)cc(C(=O)OC)c12	-4	-8	0	-9	x
CCCn1cc(CCC(=O)Nc2ccc(Oc3cccnc3)cc2)c2ccccc21	-3	4	-1	4	x
Cc1cccc(C(=O)Nc2nc3ncccn3c2-c2ccccc2)c1	-2	x	-5	x	x
CCOC(=O)CSc1nc2sc(C)c(C)c2c(=O)n1C	1	8	3	1	x
O=C(N[C@H](C(=O)N1CCC[C@H]1C(=O)NC1CCCC1)C1CCCCC1)c1nccs1	-5	3	-1	-4	x
O=S(=O)(CS(=O)(=O)c1ccccc1Br)c1ccccc1Br	1	1	-5	5	x
SMILES	Tn6 DDE FP	ARFGAP1 inhibitor	DDE Tn7 FP inh	ASAP1 inh	ASAP1 GAP conf
CC(Nc1nc(-c2ccncc2)nc2ccccc12)c1ccccc1 (centres undefined)	3	1	3	2	x
CSc1nnc(Cc2ccc3c(c2)OCO3)o1	1	11	3	4	x
CCN(CC(=O)NC1CCCC1)S(=O)(=O)c1ccc(C)cc1	-5	-7	2	-20	x
O=C(CSc1nc2ccc(Nc3nc(N4CCOCC4)nc(N4CCOCC4)n3)cc2s1)N1CCOCC1	-6	12	7	25*	45*
COc1ccc(S(=O)(=O)N2CCc3ccccc32)cc1C(=O)OCC(=O)c1c(N)n(C)c(=O)n(C)c1=O	-2	11	4	26*	4
O=C(c1ccccc1Cl)N1CCSCCS1(=O)=O	-1	5	-4	1	x
COc1ccc(Br)cc1C(=O)NC(=S)Nc1ccc(CN2CCOCC2)cc1	2	12	0	27*	2
O=C(Nc1ccc(Cn2cccn2)cc1)c1ccc(COc2cccc(Br)c2)cc1	-3	20	-5	29*	7
Cn1c(NC2=NC3(CCCC3)C3=C(CCCC3=O)N2)nc2ccccc21	1	x	3	x	x
CCOC(=O)c1sc(NC(=O)CNCc2cccnc2)c(C(=O)OCC)c1C	1	12	4	37*	1
CCCCCCCCN1C(=O)[C@@H](CC(=O)N2CCN(C(=O)c3ccco3)CC2)C[C@@]2(C(=O)OC)C1=C[C@H](C1CCCC1)O[C@@H]2C	0	-3	3	0	x
COc1ccc(C(C)=O)cc1COC(=O)c1ccc2c(c1)OCCO2	0	-3	-8	28*	8
O=C(O)c1cc(NN=Nc2cccc(S(=O)(=O)O)c2)cc([N+](=O)[O-])c1	-4	3	2	-5	x
O=C(N/N=C/c1ccc(Br)s1)c1ccc([N+](=O)[O-])cc1	-9	12	-10	36*	97*
CC(=O)Nc1ccc(C(=O)Nc2cccc(-c3cnc4ccccc4n3)c2)cc1	2	1	6	40*	80*
CC[n+]1c(/C=C/C=C/N(C(C)=O)c2ccccc2)sc2ccccc21	-2	23	-3	45*	44*
CCOc1ccc(NC(=O)CNC(=O)c2nn(-c3ccc(OC)c(OC)c3)c(=O)c3ccccc23)cc1	4	14	0	5	x
CCCN(CCC)c1cc(=O)nc2ccccn12	3	-4	1	-2	x
O=C(Nc1cccc(-c2csc(Nc3ccc(Cl)cc3)n2)c1)c1ccccc1	1	24	2	26*	26*
CCOC(=O)c1[nH]c(C)c(C(=O)Nc2ccc(C)c(C)c2)c1C	3	-10	-10	26*	2
